Test results: ChEMBL document CHEMBL1177846, “Benzylidene/2-chlorobenzylidene hydrazides: synthesis, antimicrobial activity, QSAR studies and antiviral evaluation” (Eur J Med Chem, 2010)
Calls of active or inactive are those of the source. No cut-off for these calls is given here.

Tests used:
Human alphaherpesvirus 2 = test: Antiviral activity against Herpes simplex virus 2 G infected in human HEL cells assessed as inhibition of virus-induced cytopathic effect after 3 days by MTS assay; assay type: functional, organism-based; settings: strain G
Procedure, shortened: (§1)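 Confluent cell monolayers were infected with 100 CCID50 of virus and allowed 2 h adsorption at 37 °C. Virus was then removed and serial compound dilutions were added. Cultures were incubated at 37 °C for 3 days, until CPE was complete in the untreated virus control. EC50 was the concentration giving 50% inhibition of virus-induced CPE, by visual score or by MTS formazan cell viability.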

Human alphaherpesvirus 1 [1] = test: Antiviral activity against acyclovir-resistant […] kinase-deficient HSV1 KOS infected in human HEL cells assessed as inhibition of virus-induced cytopathic effect after 3 days by MTS assay; assay type: functional, organism-based; procedure, shortened: as §1
[2] = tested on: Mammalian orthoreovirus 1; test: Antiviral activity against Reovirus 1 infected in african green monkey Vero cells assessed as inhibition of virus-induced cytopathic effect after 3 days by MTS assay; assay type: functional, organism-based; procedure, shortened: as §1
Candida albicans = test: Antifungal activity against Candida albicans after 48 hrs by serial dilution method; assay type: functional
Procedure, shortened: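 Serial compound dilutions in Sabouraud dextrose broth (tube dilution), incubated 37 °C for 48 h. MIC was read as the lowest concentration with no growth.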

Punta Toro virus = test: Antiviral activity against Punta toro virus infected in african green monkey Vero cells assessed as inhibition of virus-induced cytopathic effect after 3 days by MTS assay; assay type: functional, organism-based; procedure, shortened: as §1
Human alphaherpesvirus 1 [3] = test: Antiviral activity against Herpes simplex virus 1 KOS infected in human HEL cells assessed as inhibition of virus-induced cytopathic effect after 3 days by MTS assay; assay type: functional, organism-based; procedure, shortened: as §1
Coxsackievirus B4 = test: Antiviral activity against Coxsackie virus B4 infected in african green monkey Vero cells assessed as inhibition of virus-induced cytopathic effect after 3 days by MTS assay; assay type: functional, organism-based; procedure, shortened: as §1
Feline coronavirus = test: Antiviral activity against Feline caronavirus infected in […] cells assessed as inhibition of virus-induced cytopathic effect after 3 days by MTS assay; assay type: functional, organism-based; procedure, shortened: as §1
Influenza B virus = test: Antiviral activity against influenza B virus infected in MDCK cells assessed as inhibition of virus-induced cytopathic effect after 3 days by MTS assay; assay type: functional, organism-based; procedure, shortened: as §1
Sindbis virus = test: Antiviral activity against Simbidis virus infected in african green monkey Vero cells assessed as inhibition of virus-induced cytopathic effect after 3 days by MTS assay; assay type: functional, organism-based; procedure, shortened: as §1
Bacillus subtilis = test: Antibacterial activity against Bacillus subtilis after 24 hrs by serial dilution method; assay type: functional
[4] = tested on: Vesicular stomatitis virus; test: Antiviral activity against VSV infected in human HEL cells assessed as inhibition of virus-induced cytopathic effect after 3 days by MTS assay; assay type: functional, organism-based; procedure, shortened: as §1
Human respirovirus 3 = test: Antiviral activity against Parainfluenza 3 virus infected in african green monkey Vero cells assessed as inhibition of virus-induced cytopathic effect after 3 days by MTS assay; assay type: functional, organism-based; procedure, shortened: as §1
Influenza A virus [5] = test: Antiviral activity against influenza A virus H1N1 infected in MDCK cells assessed as inhibition of virus-induced cytopathic effect after 3 days by MTS assay; assay type: functional, organism-based; procedure, shortened: as §1
Escherichia coli = test: Antibacterial activity against Escherichia coli after 24 hrs by serial dilution method; assay type: functional
Felid alphaherpesvirus 1 = test: Antiviral activity against Feline herpesvirus 1 infected in […] cells assessed as inhibition of virus-induced cytopathic effect after 3 days by MTS assay; assay type: functional, organism-based; procedure, shortened: as §1
Aspergillus niger = test: Antifungal activity against Aspergillus niger after 7 days by serial dilution method; assay type: functional
Influenza A virus [6] = test: Antiviral activity against influenza A virus H3N2 infected in MDCK cells assessed as inhibition of virus-induced cytopathic effect after 3 days by MTS assay; assay type: functional, organism-based; procedure, shortened: as §1
Vaccinia virus = test: Antiviral activity against Vaccinia virus infected in human HEL cells assessed as inhibition of virus-induced cytopathic effect after 3 days by MTS assay; assay type: functional, organism-based; settings: Orthopoxvirus vaccinia; procedure, shortened: as §1
Staphylococcus aureus = test: Antibacterial activity against Staphylococcus aureus after 24 hrs by serial dilution method; assay type: functional

SMILES | inhibition (Human alphaherpesvirus 2) | inhibition (Human alphaherpesvirus 1 [1]) | inhibition [2] | MFC (Candida albicans) | inhibition (Punta Toro virus) | inhibition (Human alphaherpesvirus 1 [3]) | inhibition (Coxsackievirus B4) | inhibition (Feline coronavirus) | inhibition (Influenza B virus) | inhibition (Sindbis virus) | MBC (Bacillus subtilis) | inhibition [4] | inhibition (Human respirovirus 3) | inhibition (Influenza A virus [5]) | MBC (Escherichia coli) | inhibition (Felid alphaherpesvirus 1) | -logMIC (Aspergillus niger) | MFC (Aspergillus niger) | inhibition (Influenza A virus [6]) | inhibition (Vaccinia virus) | further results
CCCCCCCCCCCCCCCC(=O)N/N=C/c1ccccc1 | inactive | inactive | inactive | >0.139 uM/ml | inactive | inactive | inactive | inactive | inactive | inactive | 0.139 uM/ml | inactive | inactive | inactive | >0.139 uM/ml | inactive | 0.86 | >0.139 uM/ml | inactive | inactive | MBC (Staphylococcus aureus): >0.139 uM/ml
Cc1cccc(C(=O)N/N=C/c2ccccc2Cl)c1 | inactive | inactive | inactive | >0.183 uM/ml | inactive | inactive | inactive | inactive | inactive | inactive | 0.045 uM/ml | inactive | inactive | inactive | 0.045 uM/ml | inactive | 1.51 | >0.183 uM/ml | inactive | inactive | MBC (Staphylococcus aureus): >0.183 uM/ml
CCCCCCCCCCCCCC(=O)N/N=C/c1ccccc1 | inactive | inactive | inactive | >0.152 uM/ml | inactive | inactive | inactive | inactive | inactive | inactive | >0.152 uM/ml | inactive | inactive | inactive | >0.152 uM/ml | inactive | 1.24 | >0.152 uM/ml | inactive | inactive | MBC (Staphylococcus aureus): >0.152 uM/ml
O=C(N/N=C/c1ccccc1Cl)c1cc([N+](=O)[O-])cc([N+](=O)[O-])c1 | inactive | inactive | inactive | >0.13 uM/ml | inactive | inactive | inactive | inactive | inactive | inactive | 0.065 uM/ml | inactive | inactive | inactive | >0.13 uM/ml | inactive | 1.6 | >0.13 uM/ml | inactive | inactive | -logMIC (Candida albicans): 2.05; MBC (Staphylococcus aureus): >0.13 uM/ml
O=C(/C=C/c1ccccc1)N/N=C/c1ccccc1Cl | inactive | inactive | inactive | >0.176 uM/ml | inactive | inactive | inactive | inactive | inactive | inactive | 0.088 uM/ml | inactive | inactive | inactive | >0.176 uM/ml | inactive | 1.76 | >0.176 uM/ml | inactive | inactive | MBC (Staphylococcus aureus): 0.176 uM/ml
CCCCCCCCCCCC(=O)N/N=C/c1ccccc1 | inactive | inactive | inactive | >0.166 uM/ml | inactive | inactive | inactive | inactive | inactive | inactive | >0.166 uM/ml | inactive | inactive | inactive | 0.041 uM/ml | inactive | 1.21 | >0.166 uM/ml | inactive | inactive | MBC (Staphylococcus aureus): >0.166 uM/ml
CCCCCCCCCCCCCCCC(=O)N/N=C/c1ccccc1Cl | inactive | inactive | inactive | >0.127 uM/ml | inactive | inactive | inactive | inactive | inactive | inactive | 0.031 uM/ml | inactive | inactive | inactive | 0.031 uM/ml | inactive | 1.27 | >0.127 uM/ml | inactive | inactive | -logMIC (Candida albicans): 2.1; -logMIC (Bacillus subtilis): 1.49; -logMIC (Staphylococcus aureus): 1.5; MBC (Staphylococcus aureus): >0.127 uM/ml
C/C=C/C=C/C(=O)N/N=C/c1ccccc1Cl | inactive | inactive | inactive | >0.201 uM/ml | inactive | inactive | inactive | inactive | inactive | inactive | 0.05 uM/ml | inactive | inactive | inactive | 0.1 uM/ml | inactive | 1.5 | >0.201 uM/ml | inactive | inactive | MBC (Staphylococcus aureus): >0.201 uM/ml
C/C=C/C=C/C(=O)N/N=C/c1ccccc1 | inactive | inactive | inactive | >0.233 uM/ml | inactive | inactive | inactive | inactive | inactive | inactive | >0.233 uM/ml | inactive | inactive | inactive | 0.058 uM/ml | inactive | 1.54 | >0.233 uM/ml | inactive | inactive | -logMIC (Candida albicans): 0.93; MBC (Staphylococcus aureus): >0.233 uM/ml
CCCCCCCCCCCCCCCCCC(=O)N/N=C/c1ccccc1 | inactive | inactive | inactive | <0.129 uM/ml | inactive | inactive | inactive | inactive | inactive | inactive | <0.129 uM/ml | inactive | inactive | inactive | 0.064 uM/ml | inactive | 1.2 | 0.03 uM/ml | inactive | inactive | -logMIC (Candida albicans): 2.09; -logMIC (Bacillus subtilis): 1.49; -logMIC (Escherichia coli): 1.79; MBC (Staphylococcus aureus): 0.129 uM/ml
OC(Cn1cncn1)(Cn1cncn1)c1ccc(F)cc1F [FLUCONAZOLE] | – | – | – | – | – | – | – | – | – | – | – | – | – | – | – | – | 2.64 | – | – | – | –
